Bioassay records as filed in PubChem.
Shown are actives, neighbours in structure and some others; about 1.3% of the full set was active somewhere.
Diaph inh CS: counter-screen for diaphorase-based assays: diaphorase inhibitors and chemical oxidizers; diaphorase resazurin-to-resorufin fluorescence, NADH, 16 min; bacterial (C. kluyveri) enzyme, not human; inhibition, % at 20 µM; 190,000 tested, 0.69% active; AID 1217;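 active = primary screen inhibition at 20 µM above a set limit, cut at about 50% in these data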;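 note: plate controls were DMSO with full reaction for no effect and wells lacking NADH for full effect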
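System: Bacterial diaphorase enzyme (C. kluyveri) | Incubation: 16-min room-temperature incubation before reading | Benchmarks: No-NADH positive control and DMSO neutral control | Measured by: Resorufin fluorescence 544/590 nm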
Diaphorase act: counter-screen for diaphorase-based assays: diaphorase activators and chemical reducers | activation factor at 20 µM | 190,000 tested, 0.005% active | AID 1229 | Diaphorase/resazurin coupled assay, resorufin fluorescence, 16 min; hits give high values; 1 = vehicle wells, 0 = NADH-free wells;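 active = diaphorase activity raised at least twofold by the compound at 20 µM; inactive = activation factor below 2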
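Material: bacterial diaphorase enzyme (C. kluyveri); amount: enzyme 0.07 U/mL final; reagent: NADH substrate 0.114 mM plus resazurin dye 0.1 mM, final; doses: single compound dose of 20 µM, 1% DMSO final; timing: 16 min enzyme reaction, ambient temperature; measured by: fluorescence of resorufin, 544 nm excitation, 590 nm emission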
TbHK1 inh: T. brucei hexokinase 1 inhibition | recombinant TbHK1, G6PDH-coupled NADH A340 | inhibition, % at 10 µM | 220,000 tested, 0.11% active;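 active = inhibition of 50% or more in the single-dose primary screen; inactive = inhibition below 50%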
PfGluPho inh: PfG6PD (Plasmodium falciparum) enzyme inhibition; PfGluPho enzyme, NADPH resazurin-diaphorase fluorescence; inhibition, % at 20 µM; 350,000 tested, 0.78% active;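 active = inhibition reaching at least a set limit at 20 µM in the primary screen, cut at about 59% in these data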;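 note: 0% = DMSO wells with substrate and 100% = DMSO wells lacking glucose-6-phosphate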
HKDC1 inhibitor: inhibitors of human hexokinase HKDC1; recombinant HKDC1, G6PDH/diaphorase resazurin coupled fluorescence; inhibition, % at 20 µM; 340,000 tested, 0.16% active; AID 493160;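 active = inhibition above about 35% when tested at 20 µM, limit read from the data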;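 note: plate controls were DMSO wells with enzyme for no effect and DMSO wells lacking enzyme for full effect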
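System: Recombinant HKDC1 hexokinase | Amount: HKDC1 at 5 µg/mL | Reagent: Glucose with 1 mM ATP | Doses: Single 20 µM dose | Incubation: Reaction time 90 min, room temperature, protected from light | Signal: Coupled resazurin fluorescence, excitation 525 nm, emission 613 nm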
G6PDH counter: L. mesenteroides G6PDH inhibition counter-screen; 200,000 tested, 0.12% active; inhibition, % at 5 µM; Purified L. mesenteroides G6PDH, diaphorase/resazurin coupled fluorescence, 45 min; in the data active = inhibition above about 50%
PfG6PD confirm: confirmation of Plasmodium falciparum G6PD inhibitors; shares compounds with PfGluPho inh; inhibition, % at 20 µM; 2,400 tested, 34% active; recombinant PfGluPho, NADPH-diaphorase-resazurin fluorescence;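 active = inhibition of at least 50% at 20 µM in any single replicate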;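 note: 0% = DMSO with substrate and 100% = DMSO lacking glucose-6-phosphate substrate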
Diaph ctr 10uM: counter-screen for P. falciparum G6PD inhibitors: diaphorase inhibitors, oxidizers | shares compounds with PfGluPho inh | inhibition, % at 20 µM | diaphorase-coupled resazurin reduction, fluorescence, NADPH 10 uM | 820 tested, 39% active | AID 504862;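 active = average inhibition reaching 50% or more with the compound at 20 µM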;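 note: resorufin red fluorescence formed as diaphorase reduces resazurin using NADPH; 0% = DMSO with enzyme and 100% = DMSO without enzyme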
Diaph ctr 30uM: counter-screen for P. falciparum G6PD inhibitors: diaphorase inhibitors, oxidizers; 820 tested, 29% active; Diaphorase/resazurin coupled assay, resorufin fluorescence, 30 uM NADPH; shares compounds with PfGluPho inh; inhibition, % at 20 µM;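 active = inhibition averaging 50% or more, tested at 20 µM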;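 note: 0% = DMSO with enzyme and 100% = DMSO wells lacking diaphorase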
Numbers without * were called inactive.

Screening O=c1c2ccccc2sn1-c1ccc(S(=O)(=O)N2CCCCC2)cc1 returned TbHK1 inh 3.2, PfGluPho inh 110.9*, HKDC1 inhibitor -4.0, PfG6PD confirm 82.6*, Diaph ctr 10uM 4.9 and Diaph ctr 30uM -13.1.
O=c1[nH]nc(CNc2ccc(O)cc2)c2ccccc12 was read as Diaph inh CS 27.9, Diaphorase act 0.7, TbHK1 inh 12.2, PfGluPho inh 59.4*, HKDC1 inhibitor 15.4, G6PDH counter 8.7, PfG6PD confirm 48.4*, Diaph ctr 10uM 1.2 and Diaph ctr 30uM 6.3.
For O=C(COC(=O)c1cnccn1)NCc1ccc2c(c1)OCO2 the results were Diaph inh CS -6.5, Diaphorase act 1.1, TbHK1 inh -0.9, PfGluPho inh 2.6, HKDC1 inhibitor -5.5 and G6PDH counter 13.1.
For Cc1[nH]n(-c2ccccc2)c(=S)c1C=NCCCN=Cc1c(C)[nH]n(-c2ccccc2)c1=S the results were Diaph inh CS 12.6, Diaphorase act 0.9, TbHK1 inh -2.1, PfGluPho inh 61.9*, HKDC1 inhibitor -30.6, G6PDH counter 6.1 and PfG6PD confirm 27.0.
CN(C)S(=O)(=O)c1cccc(NC(=S)N/N=C/c2ccc(O)c(O)c2O)c1 was read as TbHK1 inh 45.5, PfGluPho inh 79.7*, HKDC1 inhibitor 32.0, PfG6PD confirm 64.2*, Diaph ctr 10uM 58.8* and Diaph ctr 30uM 61.3*.
Cc1cccn2c(=O)c3cc(C(=O)NC(C)C)c(=N)n(Cc4ccncc4)c3nc12 was read as Diaph inh CS -6.5, Diaphorase act 1.1, TbHK1 inh -10.1, PfGluPho inh 73.4*, HKDC1 inhibitor 0.1, G6PDH counter -30.6 and PfG6PD confirm 21.1.
For O=c1[nH]c2ccc(S(=O)(=O)Nc3ccccc3O)cc2[nH]1 the results were PfGluPho inh -10.2 and HKDC1 inhibitor 4.4.
For O=C(C1CC1)N1CCc2cc(S(=O)(=O)N3CCOCC3)ccc21 the results were Diaph inh CS 1.1, Diaphorase act 1, TbHK1 inh -3.7, PfGluPho inh -10.9, HKDC1 inhibitor -7.1 and G6PDH counter 7.6.
Screening CC(=O)OCC1=C(C(=O)O)N2C(=O)[C@@H](NC(=O)Cc3ccccc3)[C@H]2SC1 returned PfGluPho inh 0.9 and HKDC1 inhibitor 3.1.
For CCN(CC)C(=O)CSc1nc2c(sc(=S)n2-c2ccccc2)c(=O)n1-c1ccc(OC)cc1OC the results were PfGluPho inh 79.5*, HKDC1 inhibitor -1.8 and PfG6PD confirm 39.3.
For CCN(CC)C(=O)c1ccc(COc2ccc(Cl)c(C)c2)o1 the results were PfGluPho inh 5.5 and HKDC1 inhibitor -0.9.
COc1ccc(C(=O)N2CCNC(=O)C2)cc1S(=O)(=O)Nc1ccc(Br)cc1 was read as PfGluPho inh -4.7 and HKDC1 inhibitor -6.3.
Screening Cc1no[n+]([O-])c1COc1cccc(/C=N/Nc2nncn2N)c1 returned TbHK1 inh 6.0, PfGluPho inh 100.1*, HKDC1 inhibitor -5.0, PfG6PD confirm 54.6*, Diaph ctr 10uM 41.5 and Diaph ctr 30uM 27.1.
COc1ccc(NS(=O)(=O)c2ccc(N3CCCC3)c(NC(=S)Nc3ccc(SC(F)F)cc3)c2)cc1 was read as Diaph inh CS 5.6, Diaphorase act 0.9, TbHK1 inh 20.5, PfGluPho inh 69.3*, HKDC1 inhibitor -16.0, G6PDH counter -13.6 and PfG6PD confirm 37.5.
CC[n+]1c(/C=C2\C=C(C)CC(C)(C)C2)sc2ccccc21 was read as Diaph inh CS 30.7, Diaphorase act 0.7, TbHK1 inh -10.6, PfGluPho inh 61.4*, HKDC1 inhibitor -5.8, G6PDH counter 2.0 and PfG6PD confirm 3.0.
CCN(C(=O)CSc1nnc(-c2cccs2)n1CC)C1CCS(=O)(=O)C1 (stereo not given) was read as TbHK1 inh -3.2, PfGluPho inh -15.3 and HKDC1 inhibitor 11.6.
COC(=O)c1c(NC(=O)c2ccc([N+](=O)[O-])o2)sc2c1CCN(C(C)C)C2 was read as PfGluPho inh 68.0*, HKDC1 inhibitor 18.2 and PfG6PD confirm 20.0.
